Screens from PubChem.
A selection: hits, their analogues and other compounds. The true share with any hit is near 1.4%.
Yeast superoxide: yeast age-related superoxide inhibition as caloric restriction mimetic; S. cerevisiae aged cells, superoxide DHE fluorescence; stronger effect = lower value; 0.18% of 330,000 active; superoxide response (% of plate mean), % at 10 µM;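 active = superoxide response under a set limit, about three screen SD below normal, cut at about 65% in these data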;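 note: yeast aged for seven days with compound at 30 °C before DHE staining; 100% = average MFI of all compound-treated wells on the plate with controls excluded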
IDE act: IDE (human) activation, cell-based; HEK cells, FAbeta-B cleavage, fluorescence polarization; 0% vehicle, 100% cell-free pure enzyme wells; AID 493087; 0.073% of 340,000 active; P14735; activation, % at 5.96 µM;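 active = activation above the mean of all tested compounds plus 3 SD, set per screening campaign, cut at about 17% in these data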
TbMetRS inhib: Trypanosoma brucei MetRS inhibition | purified T. brucei MetRS, ATP depletion, Kinase-Glo luminescence | inhibition, % at 11.9 µM | 0.4% of 360,000 active;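 active = inhibition above a per-plate cutoff of the control wells' mean inhibition plus 3 SD, cut at about 5.5% in these data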;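 note: 0% = DMSO wells median and 100% = median of wells with control inhibitor compound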
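technique = Kinase-Glo luminescence, ATP depletion format | system = purified MetRS (methionyl-tRNA synthetase) enzyme from Trypanosoma brucei | timing = 15 min preincubation, 2 h reaction, all 25 °C | evaluation = percent inhibition versus plate control medians | dosing = single dose, 11.9 µM final nominal, 0.9% final DMSO | also added = substrates ATP, L-methionine and bulk Escherichia coli tRNA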
IDE cell inh: inhibits human insulin-degrading enzyme in HEK cells. P14735. FAbetaB cleavage, fluorescence polarization. inhibition, % at 5.59 µM. 0.41% of 320,000 active. AID 434962;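 active = percent inhibition above the average of all tested compounds plus 3 SD, set per screening campaign, cut at about 16% in these data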;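 note: IDE supplied by intact live HEK cells; FP after avidin binding of uncleaved biotin substrate so inhibition keeps polarization high; 0% = DMSO wells and 100% = 60 µM reference IDE inhibitor Ii1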
HDAC3 inhib: blocks human histone deacetylase 3; O15379; recombinant HDAC3, fluorogenic peptide/trypsin coupled, fluorescence; inhibition, % at 8.3 µM; 0.15% of 320,000 active; in the data active = inhibition above about 26%, passing the limit was not always enough; inconclusive = no clear call, values can overlap the other calls
Target sequence (O15379 whole entry, looked up): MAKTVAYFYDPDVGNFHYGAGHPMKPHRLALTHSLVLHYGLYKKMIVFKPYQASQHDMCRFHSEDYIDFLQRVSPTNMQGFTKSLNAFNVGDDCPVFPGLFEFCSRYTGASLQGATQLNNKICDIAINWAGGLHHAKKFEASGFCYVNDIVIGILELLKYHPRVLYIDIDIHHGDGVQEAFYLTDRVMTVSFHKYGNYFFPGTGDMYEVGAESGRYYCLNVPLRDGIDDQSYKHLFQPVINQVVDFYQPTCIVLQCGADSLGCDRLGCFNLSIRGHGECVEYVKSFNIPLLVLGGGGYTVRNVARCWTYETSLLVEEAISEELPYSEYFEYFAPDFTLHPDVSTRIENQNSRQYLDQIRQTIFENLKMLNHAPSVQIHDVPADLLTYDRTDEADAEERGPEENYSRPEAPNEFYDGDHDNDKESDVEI
Efflux pump inh: antifungal efflux pump inhibition, Nile Red retention; AID 485275; inhibition, % at 10 µM; 0.44% of 330,000 active; S. cerevisiae Candida pump triplex;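 active = plate passing quality check with inhibition over a set limit, or well fluorescence over plate mean plus 4 SD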;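 note: Nile Red retained in pooled yeast measured as flow cytometry median fluorescence; 0% = buffer negative control and 100% = Enniatin B positive control; higher means more Nile Red kept so more efflux inhibition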
Yeast cmpd fluor: counter-screen for efflux pump inhibitors: compound fluorescence; shares compounds with Efflux pump inh; S. cerevisiae AD/pABC3, flow cytometry; fluorescence ratio to DMSO, % at 10 µM; 4% of 1,700 active;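 active = fluorescence ratio to DMSO above its plate's cutoff, the plate mean ratio plus 5 SD, cut at about 210% in these data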;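 note: unstained yeast with no Nile Red so the signal is compound autofluorescence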
CaMdr1 efflux inh: inhibitors of Candida albicans Mdr1 efflux pump; inhibition, % at 10 µM; S. cerevisiae AD/CaMDR1, Nile Red efflux, flow cytometry; shares compounds with Efflux pump inh; 1% of 1,700 active; AID 588518; in the data active = inhibition above about 26%;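 note: 0% = DMSO vehicle and 100% = reference inhibitor; higher means more Nile Red retained so more efflux inhibition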
CaCdr2 efflux inh: Candida Cdr2 efflux pump inhibition; shares compounds with Efflux pump inh; AID 588520; Nile Red retention ratio vs DMSO, % at 10 µM; 4% of 1,700 active; S. cerevisiae AD/CaCDR2, Nile Red retention, flow cytometry; in the data active = Nile Red retention ratio vs DMSO above about 190%;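 note: higher ratio means more blocking of Cdr2 efflux of the dye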
Cdr1 pump inh: inhibitors of Candida albicans Cdr1 efflux pump. 1% of 1,700 active. inhibition, % at 10 µM. S. cerevisiae AD/CaCDR1, Nile Red efflux, flow cytometry. shares compounds with Efflux pump inh. AID 588522;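 active = inhibition above the screen-wide mean plus twice its standard deviation, cut at about 32% in these data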
Starred values were filed as active, the others as inactive; ? = inconclusive; . = no result given.

SMILES	Yeast superoxide	IDE act	TbMetRS inhib	IDE cell inh	HDAC3 inhib	Efflux pump inh	Yeast cmpd fluor	CaMdr1 efflux inh	CaCdr2 efflux inh	Cdr1 pump inh
O=C(CSc1cccc[n+]1[O-])Nc1ccccc1Oc1ccccc1	107	-4	0	1	3	1.0*	110	0	119	0
COc1ccccc1NC(=O)CSc1nnc(Cc2cccn2C)n1CCc1ccccc1	100	-1	0	1	6	0	.	.	.	.
CC(C)c1ccc(Nc2nc(Cl)nc(NCCO)n2)cc1	96	2	0	1	7	0	.	.	.	.
COc1ccc(-n2c(Cc3cccn3C)nnc2SCC(=O)NCCc2ccccc2)cc1	119	10	-1	-6	-5	6.7*	103	0	98	0
COc1ccccc1NC(=O)Nc1nc(CC(=O)Nc2cc(F)ccc2F)cs1	103	2	-1	1	-5	0	.	.	.	.
COc1ccc(-c2nc(NC(=O)CSc3nnc(C)s3)ns2)cc1	100	4	-1	1	0	0.8*	100	0	101	0
N#C/C(=C/c1ccco1)c1nc2ccccc2s1	102	0	0	11	7	0	99	0	106	0
CC1(C(=O)Nc2ccc(F)c(Cl)c2)Cc2c(-c3ccc(C(N)=O)cc3)ccnc2O1 (stereo unspecified)	.	.	0	.	.	.	.	.	.	.
Cc1nc2ccc(NC(=O)Cc3ccc4c(c3)OCCO4)cc2s1	92	6	-1	-1	1	8.2*	119	0	108	0
O=C(CCCc1nc2ccccc2s1)NCc1ccc(F)cc1	119	5	-1	0	-3	0	.	.	.	.
COc1ccc(OC)c(Nc2nc3nonc3nc2N2CCCCC2)c1	105	2	0	-3	-6	6.7*	91	0	112	0
Cc1ccc(NC(=O)c2ncn(CCCNCCCc3ccccc3)n2)cc1C	.	6	0	.	.	.	.	.	.	.
CC(OC(=O)c1ccc2c(c1)OCO2)C(=O)NC1CCCCC1 (stereo unspecified)	.	.	0	.	.	.	.	.	.	.
CC(=O)N1CCN(c2ccnc3cc(Cl)ccc23)CC1	112	-18	-1	9	-5	0	.	.	.	.
COc1ccc(C(CCN2CCOCC2)c2c(OC)cc(OC)c3c(-c4ccccc4)cc(=O)oc23)cc1 (stereo unspecified)	92	5	-1	.	.	1.6*	95	0	85	0
O=C1CCCC2=C1C(Cc1ccccc1)C1=C(CCCC1=O)O2	92	3	0	4	3	0	.	.	.	.
CCO[C@H]1OC(C(=O)NCc2nc3ccccc3[nH]2)=C[C@@H](C)[C@@H]1CCCO	100	1	2	3	4	0	.	.	.	.
COC(=O)[C@@]1(Cc2ccccc2)[C@H]2C(=O)N(C)C(=O)[C@H]2[C@H]2CN=C(SCC(=O)c3ccccc3)N21	94	2	0	.	.	0	.	.	.	.
CCCCNC(=O)c1nc(-c2cccnc2)oc1-c1ccc(OC(F)(F)F)cc1	.	.	0	.	.	.	.	.	.	.
CC(C)(C)OC(=O)N1CCC2(CC1)Oc1ccc(F)cc1C(=O)C21CC(c2ccc(Cl)cc2)=NO1 (stereo unspecified)	103	.	.	2	10	0	.	.	.	.
CN1C/C(=C\c2ccc(N3CCOCC3)cc2)C(=O)/C(=C/c2ccc(N3CCOCC3)cc2)C1	97	-4	0	9	-2	0.8*	99	0	114	0
Cc1ccccc1CSc1nc2c(c(=O)[nH]1)CCC2	97	-5	-1	3	0	5.9*	109	0	104	0
COc1ccc(NC(=O)N(C)C[C@H]2Oc3c(NC(=O)Nc4c(C)noc4C)cccc3C(=O)N([C@H](C)CO)C[C@@H]2C)cc1	78	1	-1	-1	.	0	100	0	109	0
COC(=O)CN(C(=S)Nc1ccc(F)cc1)C1CC(=O)N(c2ccccc2)C1=O (stereo unspecified)	109	6	-1	0	-3	0	.	.	.	.
Cc1cc(NCCO)nc(N2CCOCC2)n1	86	-4	-1	1	1	0	.	.	.	.
SMILES	Yeast superoxide	IDE act	TbMetRS inhib	IDE cell inh	HDAC3 inhib	Efflux pump inh	Yeast cmpd fluor	CaMdr1 efflux inh	CaCdr2 efflux inh	Cdr1 pump inh
CCC(C)n1cnc2c(c1=O)c1nc3ccccc3nc1n2Cc1ccc(OC)cc1 (stereo unspecified)	86	1	0	7	4	70*	100	0	123	1
COc1cccc(NC(=O)CN(C)CC(=O)Nc2cccc(C(F)(F)F)c2)c1	104	5	-1	0	6	0	.	.	.	.
Cc1ccc2[nH]cc(/C=C/c3cc[n+](C)cc3)c2c1	93	-15	-1	.	10	9.3*	908*	7	137	6
CC1CCN(C(=O)c2ncn(Cc3ccccc3)c2C(=O)N2CCC(C)CC2)CC1	91	5	0	3	-6	0	.	.	.	.
Nc1ncnc2c1nc(N1CCCCC1)n2[C@@H]1O[C@H](CO)[C@@H](O)[C@H]1O	111	2	0	1	-2	2.3*	104	0	92	0
Cc1ccc2nc(-c3ccc(F)cc3)c(CC3CCCCC3)n2c1	.	.	-2	.	.	.	.	.	.	.
CCC(=O)Nc1ccc2c(c1)OC[C@@H](C)NC[C@@H](C)[C@@H](OC)CN(C)C2=O	.	.	0	.	.	.	.	.	.	.
CCN(CC)c1ccc(/C=C/C(=O)c2cccnc2)cc1	119	7	-2	0	1	69*	115	12	101	0
Cc1ccc(NS(=O)(=O)c2ccc(C(=O)N3CCN(c4ncccn4)CC3)cc2)cc1	106	-5	-1	1	5	0	.	.	.	.
N#C/C(=C\c1ccc(OCc2ccccc2)cc1)C(=O)Nc1ccc(C(=O)O)cc1	82	.	.	4	-3	0	.	.	.	.
